# Test results reported in ChEMBL document CHEMBL5335790, “Design, synthesis and biological evaluation of novel 2,4-thiazolidinedione derivatives able to target the human BAG3 protein” (Eur J Med Chem, 2023).
# The source made the active and inactive calls. The rule behind the calls is not given here.
# Experiments:
# [1] = system: HD-MB03; test: Sensitization of chemotherapy induced cytotoxicity against human HD-MB03 cells assessed as inhibition of cell growth at 2.5 uM incubated for 72 hrs in presence of 0.25 unit of vincristine, etoposide, cisplatin, cyclophosphamide by resazurin dye based analysis (reference value: 73.44 +/- 0.92%); format: functional
# [2] = system: HD-MB03; test: Sensitization of chemotherapy induced cytotoxicity against human HD-MB03 cells assessed as inhibition of cell growth at 2.5 uM incubated for 72 hrs in presence of 1 unit of vincristine, etoposide, cisplatin, cyclophosphamide by resazurin dye based analysis (reference value: 91.53 +/- 1.15%); format: functional
# [3] = system: HD-MB03; test: Sensitization of chemotherapy induced cytotoxicity against human HD-MB03 cells assessed as inhibition of cell growth at 1.25 uM incubated for 72 hrs in presence of 2 unit of vincristine, etoposide, cisplatin, cyclophosphamide by resazurin dye based analysis (reference value: 97.7 +/- 1.3%); format: functional
# [4] = system: A549; test: Antiproliferative activity against human A549 cells assessed as cell growth inhibition incubated for 72 hrs by resazurin dye based analysis; format: functional
# Procedure, shortened: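 Cells seeded at 2000/well, treated 24 h later with compounds in a 6-point 2-fold dose series, duplicate wells, two independent experiments. After 72 h, resazurin was added at 44 µM final for 3 h at 37 °C and fluorescence was read at 590 nm. Viability was normalized to 1 µM bortezomib (positive) and 0.5% DMSO (negative) controls. GI50 is the mean ± SEM of dose-response curves.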
# [5] = system: HD-MB03; test: Sensitization of chemotherapy induced cytotoxicity against human HD-MB03 cells assessed as inhibition of cell growth at 1.25 uM incubated for 72 hrs in presence of 0.25 unit of vincristine, etoposide, cisplatin, cyclophosphamide by resazurin dye based analysis (reference value: 73.44 +/- 0.92%); format: functional
# [6] = system: HD-MB03; test: Sensitization of chemotherapy induced cytotoxicity against human HD-MB03 cells assessed as inhibition of cell growth at 10 uM incubated for 72 hrs in presence of 0.25 unit of vincristine, etoposide, cisplatin, cyclophosphamide by resazurin dye based analysis (reference value: 73.44 +/- 0.92%); format: functional
# [7] = system: HD-MB03; test: Induction of cell cycle arrest in human HD-MB03 cells assessed as accumulation of cells at G1 phase at 10 uM incubated for 48 hrs by RNase/PI staining based cytofluorimetric analysis (reference value: 54.7%); format: functional
# [8] = system: HD-MB03; test: Sensitization of chemotherapy induced cytotoxicity against human HD-MB03 cells assessed as inhibition of cell growth at 1.25 uM incubated for 72 hrs in presence of 0.5 unit of vincristine, etoposide, cisplatin, cyclophosphamide by resazurin dye based analysis (reference value: 83.74+/- 0.54%); format: functional
# [9] = system: HD-MB03; test: Sensitization of chemotherapy induced cytotoxicity against human HD-MB03 cells assessed as inhibition of cell growth at 5 uM incubated for 72 hrs in presence of 0.5 unit of vincristine, etoposide, cisplatin, cyclophosphamide by resazurin dye based analysis (reference value: 83.74+/- 0.54%); format: functional
# [10] = system: HD-MB03; test: Induction of apoptosis in human HD-MB03 cells assessed as membrane blebbing at 20 uM incubated for 24 hrs in presence of chloroquine by bright field imaging analysis; format: functional, cell-based
# [11] = system: HD-MB03; test: Sensitization of chemotherapy induced cytotoxicity against human HD-MB03 cells assessed as inhibition of cell growth at 2.5 uM incubated for 72 hrs in presence of 0.12 unit of vincristine, etoposide, cisplatin, cyclophosphamide by resazurin dye based analysis (reference value: 51.43 +/- 1.17%); format: functional
smiles,measurement,setting,value
CC(C(=O)N1CCOCC1)N1C(=O)S/C(=C\c2cccc(O)c2O)C1=O (racemic),inhibition at 2.5 µM,[1],69.9%
same,inhibition at 2.5 µM,[2],92%
same,inhibition at 1.25 µM,[3],96.6%
same,GI50,[4],28 µM
same,inhibition at 1.25 µM,[5],70.3%
same,inhibition at 10 µM,[6],82.2%
same,Activity,[7],52.45%
same,inhibition at 1.25 µM,[8],82.7%
same,inhibition at 5 µM,[9],88.4%
same,Activity,[10],Active
same,inhibition at 2.5 µM,[11],53.4%
